Experimental data collected from several papers.
Each line is one published result; the experiments were not run side by side.
Cell line: MCF7
Observed: cell growth or viability

SMILES | technique | tested at | time | quantity | value
COc1ccc(C(=O)/C=C/c2ccc3ccccc3c2)cc1S(N)(=O)=O | SRB | 10 µM | – | inhibition | 175%
Cc1ccc2nc(-c3ccc([N+](=O)[O-])cc3)n(Cc3ccc(Cl)cc3)c2c1 | MTT | – | – | IC50 | 6.24 µM
COc1ccc(C(=O)/C=C/c2ccccc2Cl)cc1S(N)(=O)=O | SRB | 10 µM | – | inhibition | 4%
CCCCCCCCCCCCNC(=S)NCCCC[C@H](NS(C)(=O)=O)C(=O)N[C@@H](C)C(=O)N[C@@H](CCCNC(=N)N)C(N)=O | MTT | – | 72 h | EC50 | 63.7 to 84.3 µM
COc1ccc(C(=O)/C=C/c2ccc3c(c2)OC(F)(F)O3)cc1S(N)(=O)=O | SRB | 10 µM | – | inhibition | 7%
CCCCCCCCCCCCNC(=S)NCCCC[C@H](NC(=O)OCc1ccccc1)C(=O)N[C@@H](C)C(=O)N[C@@H](CCCNC(=N)N)C(N)=O | MTT | – | 72 h | EC50 | 64.7 to 76.6 µM
C[C@]12CC[C@@H]3c4ccc(O)cc4CC[C@H]3[C@@H]1CC[C@@H]2O | ATP luminescence | – | 72 h | EC90 | 53.5 µM
COc1cc(CNC(=O)CCCC/C=C/C(C)C)ccc1O | SRB | 10 µM | – | inhibition | 24%
COc1ccc(C(=O)/C=C/c2cccnc2)cc1S(N)(=O)=O | SRB | 10 µM | – | inhibition | 93%
Cc1ccc2nc(-c3ccncc3)[nH]c2c1 | MTT | – | 48 h | IC50 | 54.6 µM
COc1cccc2c1C(=O)c1c(O)c3c(c(O)c1C2=O)C[C@@](O)(C(=O)CO)C[C@@H]3O[C@H]1C[C@H](N)[C@H](O)[C@H](C)O1 | MTT | – | – | TGI | 0.21 µM
C=CCn1c(-c2ccc(OC)c(OC)c2)nc2ccccc21 | MTT | – | – | IC50 | 37 µM
COc1ccc(Cc2nc(/N=C3\NC(=O)N(C)C3=O)n(C)c2Cc2ccc(O)cc2)cc1 | – | – | – | EC50 | 5.9 µM
C[C@@H](NC(=O)[C@H](CCCCNC(=O)C(F)(F)F)NS(C)(=O)=O)C(=O)N[C@@H](CCCNC(=N)N)C(N)=O | MTT | – | 72 h | EC50 | 47.6 to 62.8 µM
COc1cc(C(CC(C)=O)NCCc2ccc(O)c(O)c2)ccc1O (stereo not drawn) | MTT | – | – | TGI | 46.2 µM
COc1ccc(C(=O)/C=C/c2c(F)cccc2Cl)cc1S(N)(=O)=O | SRB | 10 µM | – | inhibition | 105%
COc1cccc2c1C(=O)c1c(O)c3c(c(O)c1C2=O)C[C@@](O)(C(=O)CO)C[C@@H]3O[C@H]1C[C@H](N)[C@H](O)[C@H](C)O1 | SRB | – | – | IC50 | 0.06 µM
Clc1ccc(-c2nc3ccccc3n2Cc2ccccc2)cc1Cl | MTT | – | – | IC50 | 62.4 µM
COc1cc(C(CC(N)=O)NCCc2ccc(O)c(O)c2)ccc1O (stereo not drawn) | MTT | – | – | TGI | 52 µM
Clc1ccc(-c2nc3ccccc3[nH]2)c(Cl)c1 | MTT | – | 48 h | IC50 | 55.8 µM
COc1ccc(C(=O)/C=C/c2ccccc2Br)cc1S(N)(=O)=O | SRB | 10 µM | – | inhibition | 171%
C=CCn1c(-c2ccc([N+](=O)[O-])cc2)nc2ccccc21 | MTT | – | – | IC50 | 34.1 µM
CC/C(=C(\c1ccccc1)c1ccc(OCCN(C)C)cc1)c1ccccc1 | ATP luminescence | – | 72 h | EC90 | 32.2 µM
CSc1ccc(-c2nc3ccc(C)cc3n2Cc2ccccc2)cc1 | MTT | – | – | IC50 | 29 µM
COc1ccccc1/C=C/C(=O)c1ccc(OC)c(S(N)(=O)=O)c1 | SRB | – | 48 h | GI50 | 2.7 µM
CCOc1cc(-c2nc3ccccc3[nH]2)ccc1O | MTT | – | 48 h | IC50 | 59.2 µM
COc1cc(C(CC(=O)c2ccc(C(C)(C)C)cc2)NCCc2ccc(O)c(O)c2)ccc1O (stereo not drawn) | MTT | – | – | TGI | 4.24 µM
